This is a sample that favours compounds with a hit; in the whole collection about 0.99% have one here.
GRK2 aptamer HTS – blocks RNA aptamer binding to human GRK2; P25098; inhibition of aptamer binding, % at 10 µM; actives 0.59% (n = 330,000); bead flow cytometry, FAM-aptamer displacement from GRK2;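 active = inhibition of aptamer binding above 40%, roughly 3 SD of noise, on plates passing a quality check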;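 note: median bead fluorescence of bound FAM aptamer so fluorescent compounds give negative values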
DDE Tn7 FP inh – disrupts Tn7 cyclic peptide binding to fibrin D-Dimer-E complex; inhibition, % at 8.3 µM; FP displacement of FITC-Tn7 peptide from fibrin DD(E); 0% = median of compound wells per plate; actives 0.13% (n = 370,000);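 active = inhibition above the mean of compounds falling within the control limits plus 3 SD of them, cut at about 14% in these data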;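 note: 0% = plate median of compound wells and 100% = 10 µM Aha-Tn7 peptide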
Target sequence (P02675 whole entry, looked up): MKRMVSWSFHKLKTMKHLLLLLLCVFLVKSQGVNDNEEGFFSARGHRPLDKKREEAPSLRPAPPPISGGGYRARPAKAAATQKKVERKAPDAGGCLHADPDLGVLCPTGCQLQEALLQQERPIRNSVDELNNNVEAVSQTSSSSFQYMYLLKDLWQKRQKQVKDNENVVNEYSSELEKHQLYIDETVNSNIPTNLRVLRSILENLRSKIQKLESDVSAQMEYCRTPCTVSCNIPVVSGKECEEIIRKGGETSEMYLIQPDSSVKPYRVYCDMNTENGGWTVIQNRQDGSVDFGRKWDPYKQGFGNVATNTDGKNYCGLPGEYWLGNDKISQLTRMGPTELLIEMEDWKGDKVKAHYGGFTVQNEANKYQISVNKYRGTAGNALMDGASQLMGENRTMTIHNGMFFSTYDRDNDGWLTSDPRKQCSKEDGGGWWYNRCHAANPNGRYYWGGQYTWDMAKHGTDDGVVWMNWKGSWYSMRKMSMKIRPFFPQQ
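Assay system: human fibrin DD(E) protein / Input: 2 µM fibrin DD(E) / Benchmarks: high control of 10 µM Aha-Tn7 peptide / Measured by: fluorescence polarization of the labelled Tn7 tracer / Medium: Tris buffer with calcium and detergent, pH 7.8 / Timing: 10 min compound pre-incubation, 3 h probe incubation at room temperature / Repeats: one replicate per compound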
ABCB1 block – blocks JC-1 efflux by human ABCB1 transporter; P08183; CCRF-Adr cells, flow cytometry; inhibition, % at 6.6 µM; actives 0.067% (n = 190,000); AID 1326; in the data active = inhibition above about 40%;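 note: 0% = vehicle and 100% = reference inhibitor; higher value means more JC-1 retained so stronger ABCB1 efflux block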
ABCG2 block – inhibitors of human ABCG2 transporter, ABCB1 counter-screen; actives 0.1% (n = 190,000); IgMXP3 cells, JC-1 efflux, flow cytometry; inhibition, % at 6.6 µM; Q9UNQ0;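 active = inhibition above 80%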;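 note: 0% = DMSO and 100% = nicardipine control wells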
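material = IgMXP3 (ABCG2) plus far-red-tagged CCRF-Adr (ABCB1) cells | amount = 3 million cells/mL, equal mix of both lines | also added = JC-1 transporter substrate | dosing = one concentration, 6.6 µM final | schedule = 10 min at 25 °C | measured by = flow cytometric JC-1 green MFI at 530 nm | read-out basis = percent efflux inhibition, scaled nicardipine 100% to DMSO 0%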
DDE Tn6 FP inh – inhibitors of Tn6 peptide binding to human fibrin DD(E) | P02675 | Fibrin DD(E) TRITC-Tn6 fluorescence polarization displacement | inhibition, % at 8.3 µM | actives 0.21% (n = 370,000);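 active = inhibition above a per-campaign cutoff: mean of compounds within control limits plus 3 SD, cut at about 15% in these data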;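 note: 0% = median of all compound wells on the plate and 100% = blocking peptide control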
Ins promoter up – MIN6 insulin promoter up-regulation | MIN6 insulin promoter-GFP reporter, high-content imaging; active compounds read high | z-score at 5 µM | actives 0.3% (n = 190,000) | AID 1625;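 active = z-score above 3 at 5 µM with at least 500 cells counted in the well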
Tn6 DDE ctr – counter-screen hit for Tn6 peptide-fibrin DD(E) binding disruption. shares compounds with DDE Tn6 FP inh. TRITC-Tn6 fluorescence polarization displacement; 0% = median of compound wells, not DMSO. inhibition, % at 8.3 µM. actives 2% (n = 680). AID 720621;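 active = inhibition above the mean of test compounds lying between the control limits plus 3 SD of those, cut at about 14% in these data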;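 note: 0% = median of compound wells and 100% = wells with Aha-Tn7 blocking peptide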
Tn6 DDE conf – DD(E)-Tn6 binding inhibition, FP confirmation. inhibition, % at 8.3 µM. shares compounds with DDE Tn6 FP inh. FP displacement of TRITC-Tn6 peptide from DD(E); 0% = per-plate median of test wells. actives 10% (n = 680);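 active = inhibition above the mean of compounds lying within the control limits plus 3 SD, cut at about 16% in these data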;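 note: 100% = high control wells holding a competing inhibitor peptide at 10 µM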
Active calls of the source: *; . = no result shown.

SMILES	GRK2 aptamer HTS	DDE Tn7 FP inh	ABCB1 block	ABCG2 block	DDE Tn6 FP inh	Ins promoter up	Tn6 DDE ctr	Tn6 DDE conf
Cc1ccccc1C(=O)N1CCC(C(=O)Nc2ccccn2)CC1	1	2	.	.	44*	.	1	-4
COc1ccc(-n2c(SCC(=O)Nc3ccc(Oc4ccccc4)cc3)nnc2-c2cccnc2)cc1	.	5	.	.	-4	.	.	.
COc1cc(CC(=O)OCC(=O)NC2CCCCC2C)cc(OC)c1OC (centres undefined)	0	8	.	.	26*	.	-8	-9
CCc1nc2ccc(C(=O)NCCOc3ccc(OC)cc3)cn2c1N(C)Cc1cccs1	.	7	.	.	-2	.	.	.
Cc1cc2cc(CNC(=O)Cc3ccc([N+](=O)[O-])cc3)ccc2n1C	11	2	0	-1	17*	-1.1	0	6
Cc1cc(C(=O)COc2cc(F)ccc2[N+](=O)[O-])c(C)n1C1CC1	0	6	1	2	16*	.	3	1
O=C(c1coc(=O)c(Br)c1)N1CCOCC1	.	3	0	0	18*	0.25	-2	-4
C[C@H](NS(=O)(=O)OCC(Cl)(Cl)Cl)C1CC1c1ccccc1 (some centres undefined)	2	-1	.	.	13	.	.	.
CC(C)CNC(=O)OCc1cn(Cc2ccccc2C(F)(F)F)nn1	.	6	.	.	4	.	.	.
CC(=O)c1ccc(-n2c(-c3cc(-c4ccco4)[nH]n3)n[nH]c2=S)cc1	6	4	0	-1	11	-0.28	.	.
C[C@@H]1CCN(C2CC2)S(=O)(=O)c2ccc(N3CC[C@@H](N(C)C)C3)cc2O1	.	8	.	.	10	.	.	.
CS(=O)(=O)c1cccc(-c2csc(N3CCC(C(N)=O)CC3)n2)c1	0	-3	.	.	16*	.	6	-2
Cc1ccc(-c2cc(C(=O)NN=Cc3cccc(Oc4ccccc4)c3)[nH]n2)cc1C	.	1	.	.	19*	.	4	0
C#CCNC(=O)C[C@H]1C[C@@]2(C(=O)OC)C(=C[C@H](C3CCCC3)O[C@@H]2C)N(CCC2=CCCCC2)C1=O	.	3	.	.	8	.	.	.
COC(=O)c1cccc(OCC(C)CN2CCC(C(O)(c3ccccc3)c3ccccc3)CC2)c1 (centres undefined)	.	-3	.	.	0	.	.	.
Cc1c(C(=O)c2no[n+]([O-])c2C(=O)c2cnn(C)c2C)cnn1C	0	-12	0	0	16*	0.55	-11	2
O=C(C[n+]1cccc(/C=N/O)c1)N(Cc1ccccc1)Cc1ccccc1	0	2	.	.	8	-0.39	.	.
Cc1ccc(-c2cc3onc(-c4ccccc4)c3c(=O)n2C)cc1	0	5	.	.	2	.	.	.
Cc1ccc(S(=O)(=O)NCCC(=O)OCc2ccc([N+](=O)[O-])cc2)cc1C	2	-2	.	.	18*	.	5	5
O=C1CCCC(O)=C1N=Nc1c(Cl)cc(C(F)(F)F)cc1Cl	2	1	.	.	43*	-0.49	-2	-9
COc1ccc(OC)c(NS(=O)(=O)c2ccc(NC(C)=O)cc2)c1	2	8	0	6	16*	-0.24	10	6
O=C(CCNS(=O)(=O)c1ccccc1)OCc1ccc([N+](=O)[O-])cc1	.	3	.	.	-4	.	.	.
CC(=O)Nc1ccc(N=Cc2c(O)c3ccccc3oc2=O)cc1	6	-6	.	.	0	.	.	.
CCC(CNc1cc(OC)cc2cccnc12)NC1CCCCC1 (centres undefined)	0	10	.	.	33*	-0.27	-1	6
COC(=O)C1CN(Cc2cn(CCOC(C)=O)nn2)CCS(=O)(=O)N1Cc1ccc(Cl)cc1 (centres undefined)	.	2	.	.	1	.	.	.
SMILES	GRK2 aptamer HTS	DDE Tn7 FP inh	ABCB1 block	ABCG2 block	DDE Tn6 FP inh	Ins promoter up	Tn6 DDE ctr	Tn6 DDE conf
Cc1cc(C)c(S(=O)(=O)NCc2ccc3c(c2)cc(C)n3C)c(C)c1	5	-3	0	1	59*	0.14	-4	8
Cc1ccc(NC(=O)C(OC(=O)c2ccc(NC(N)=O)cc2)c2ccccc2)cc1Cl (centres undefined)	2	0	-1	-4	34*	-0.34	1	-1
O=C(Nc1ccc2nn(-c3ccccc3)nc2c1)c1ccc(Br)o1	0	3	0	-2	17*	0.65	1	-3
COc1ccccc1CNC(=O)C1CCCN(S(=O)(=O)c2cccc3nonc23)C1 (centres undefined)	1	0	.	.	-1	.	.	.
O=C(O)c1ccc(S(=O)(=O)c2ccc3c(c2)C(=O)N(c2ccc(O)cc2)C3=O)cc1	3	0	.	.	48*	-0.36	2	1
Cc1cc(C)cc(NC(=O)N2CCNC(=O)C2CC(=O)Nc2cc(Cl)ccc2Cl)c1 (centres undefined)	4	6	.	.	16*	.	8	-1
Cc1cc(C(F)(F)F)n2nc(-c3cnn(C)c3C(F)(F)F)c(Cl)c2n1	0	0	1	13	16*	-0.17	9	5
COc1ccc2[nH]cc(C(C)c3ccccc3O)c2c1 (centres undefined)	.	0	.	.	3	.	.	.
COc1cc(NCCCC(C)N)c2ncccc2c1 (centres undefined)	.	1	0	0	52*	.	-1	20*
CCCCC(=O)Nc1nc2c(OC)cc([N+](=O)[O-])cc2s1	0	1	2	28	6	-0.97	.	.
C[C@@]12CCC=C[C@H]1[C@H](c1ccc3ccccc3c1/C=C/c1ccccc1)N(Cc1ccccc1)C2=O	2	0	.	.	8	.	.	.
CCN(CC)C(=O)CC[C@H]1CC[C@]2(CCCN(Cc3nccs3)C2)O1	.	2	.	.	-2	.	.	.
O=C(Nc1ccccc1N1CCCC1)c1cc(Cl)ccc1Cl	0	0	0	8	5	0.26	.	.
Cc1cc2cc(CNS(=O)(=O)c3ccc4ccccc4c3)ccc2n1C	4	-2	-2	-6	50*	0.46	6	20*
CC(=O)N1CCSc2ccc(S(=O)(=O)NCCc3cccc(C)c3)cc21	0	0	.	.	16*	.	-1	-2
COc1ccc(C(=O)c2ccsc2N)cc1	1	3	.	.	19*	.	-6	-8
C=CCn1c(COc2ccc(C)cc2)nnc1SCC(=O)Nc1cc(Cl)cc(Cl)c1	.	-5	.	.	1	.	.	.
Cc1cc(N)ccc1-n1c(C)ccc1C	3	4	0	1	154*	.	2	11
Cc1c(C(c2ccccc2)c2c(C)n(C)n(-c3ccccc3)c2=O)c(=O)n(-c2ccccc2)n1C	19	4	.	.	-1	.	.	.
O=C(Nc1ccc2c(c1)OCO2)c1c[nH]c(=O)n(-c2ccc(F)cc2)c1=O	10	1	.	.	15*	.	5	4
